From article PMC5680101 (The journal of physical chemistry. B, 2017)
Several values for one entry are separate records, joined by “and”; a condition that tells them apart may be missing. Equal values may be shown once. Read-outs that look alike come from different tables or passages of the source.

Key:
Format in all cases: binding, E. coli
basic β-barrel proteins = assay: steady-state FP anisotropy, detergent desolvation, basic β barrels
Outline: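 Basic FhuA variants, C-terminal His6, labeled with 200 μM Texas Red C2 maleimide overnight at room temperature in 6 M Gdm-HCl. Denatured protein refolded by 50-fold dilution into 200 mM NaCl, 50 mM HEPES, pH 7.4, 4°C, detergent above CMC. Then diluted into wells of varying detergent, 28 nM final protein. 15 min equilibration, kinetic anisotropy read, 24 h endpoints at 4°C.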

OmpG = OmpG (Escherichia coli, UniProt P76045, D245C); assay: biochemical; conditions: for q (slope factor or transition steepness): calculated at the midpoint of the dissociation phase; for ΔRh: decrease in hydrodynamic radius as a result of detergent desolvation; for p (Hill coefficient): four-parameter Hill fit; for rmax: maximum anisotropy at detergent concentrations above the CMC; for rmax / rmin: pH 7.4; for Rh max: maximum hydrodynamic radius of the proteomicelle; for rmin: minimum anisotropy, extrapolated for the lowest detergent concentration; for Dr fast: rotational diffusion coefficient under desolvation conditions; for Dr slow: rotational diffusion coefficient under solvation conditions; for ΔG: ΔG = RT ln Kd
FhuA ΔC/Δ5L_25N = FhuA ΔC/Δ5L_25N (Escherichia coli, UniProt P06971); conditions: for rmax: maximum anisotropy at detergent concentrations above the CMC; for rmax / rmin: pH 7.4; for rmin: minimum anisotropy, extrapolated for the lowest detergent concentration; for Dr fast: rotational diffusion coefficient under desolvation conditions; for Dr slow: rotational diffusion coefficient under solvation conditions
FhuA ΔC/Δ5L = FhuA ΔC/Δ5L (Escherichia coli, UniProt P06971, DEL561-566/INS560[…], form not given); conditions: for q (slope factor or transition steepness): calculated at the midpoint of the dissociation phase; for ΔRh: decrease in hydrodynamic radius as a result of detergent desolvation; for p (Hill coefficient): four-parameter Hill fit; for p (Hill coefficient) / Kd: pH 7.4, 24°C; for Kd: read-out: Kd (apparent dissociation constant), midpoint of dose-dependent dissociation phase; for ΔG: ΔG = RT ln Kd
FhuA ΔC/Δ7L_30N = FhuA ΔC/Δ7L_30N (Escherichia coli, UniProt P06971); conditions: for rmax: maximum anisotropy at detergent concentrations above the CMC; for rmax / rmin: pH 7.4; for rmin: minimum anisotropy, extrapolated for the lowest detergent concentration; for Dr fast: rotational diffusion coefficient under desolvation conditions; for Dr slow: rotational diffusion coefficient under solvation conditions
acidic β-barrel proteins = assay: steady-state FP anisotropy, detergent desolvation, acidic β barrels; conditions: physiological pH
Outline: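 Acidic β-barrels: FhuA ΔC/Δ5L, with a GS-rich single-Cys loop replacing turn T7, labeled with Texas Red C2 maleimide in 6 M Gdm-HCl. OmpG D224C labeled in 8 M urea at 1:20 protein:dye. Detergent-refolded protein diluted into wells of varying detergent spanning the CMC, 28 nM final protein. 15 min equilibration, kinetic steady-state anisotropy read, 24 h endpoints covered at 4°C.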

[1] = 200 mM NaCl, 50 mM HEPES, pH 7.4, 24°C
[2] = calculated at the midpoint of the dissociation phase
[3] = decrease in hydrodynamic radius as a result of detergent desolvation
[4] = four-parameter Hill fit, 200 mM NaCl, 50 mM HEPES, pH 7.4, 24°C
[5] = maximum hydrodynamic radius of the proteomicelle
[6] = read-out: Kd (apparent dissociation constant), midpoint of dose-dependent dissociation phase, 200 mM NaCl, 50 mM HEPES, pH 7.4, 24°C
[7] = maximum anisotropy at detergent concentrations above the CMC, 200 mM NaCl, 50 mM HEPES, pH 7.4
[8] = minimum anisotropy, extrapolated for the lowest detergent concentration, 200 mM NaCl, 50 mM HEPES, pH 7.4
[9] = rotational diffusion coefficient under desolvation conditions
[10] = rotational diffusion coefficient under solvation conditions
[11] = anisotropy determined in 6 M Gdm-HCl

FhuA ΔC/Δ7L_30N, sequence (P06971 194-747, stated change not applied): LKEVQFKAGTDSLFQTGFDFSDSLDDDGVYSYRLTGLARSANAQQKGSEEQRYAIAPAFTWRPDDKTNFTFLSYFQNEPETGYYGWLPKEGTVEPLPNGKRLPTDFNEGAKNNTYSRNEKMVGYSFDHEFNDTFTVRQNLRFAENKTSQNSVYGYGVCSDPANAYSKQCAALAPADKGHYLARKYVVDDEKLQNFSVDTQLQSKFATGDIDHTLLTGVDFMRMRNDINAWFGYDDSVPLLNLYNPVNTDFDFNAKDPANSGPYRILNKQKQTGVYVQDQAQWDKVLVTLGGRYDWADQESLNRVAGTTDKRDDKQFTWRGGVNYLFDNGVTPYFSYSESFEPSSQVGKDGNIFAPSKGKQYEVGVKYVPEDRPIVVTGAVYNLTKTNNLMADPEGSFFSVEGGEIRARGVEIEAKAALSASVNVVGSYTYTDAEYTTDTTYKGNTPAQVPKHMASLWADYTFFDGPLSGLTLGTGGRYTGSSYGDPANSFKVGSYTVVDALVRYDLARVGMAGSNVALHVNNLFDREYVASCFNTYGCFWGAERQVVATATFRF
FhuA ΔC/Δ5L_25N, sequence (P06971 194-747, stated change not applied): as above
FhuA ΔC/Δ5L, sequence (P06971 194-747, stated change not applied): as above
OmpG, sequence (P76045 22-301 D245C): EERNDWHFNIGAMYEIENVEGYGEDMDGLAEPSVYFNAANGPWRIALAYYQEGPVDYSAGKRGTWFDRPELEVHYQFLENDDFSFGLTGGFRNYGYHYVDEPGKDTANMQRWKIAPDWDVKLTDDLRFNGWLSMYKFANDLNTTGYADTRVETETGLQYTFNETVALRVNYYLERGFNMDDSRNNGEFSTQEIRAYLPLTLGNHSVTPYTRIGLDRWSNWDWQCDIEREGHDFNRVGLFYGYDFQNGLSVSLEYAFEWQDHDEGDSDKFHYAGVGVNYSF

Compound: CCCCCCCCCCO[C@@H]1O[C@H](CO)[C@@H](O[C@H]2O[C@H](CO)[C@@H](O)[C@H](O)[C@H]2O)[C@H](O)[C@H]1O [DM, n-decyl-β-D-maltoside]
- Hill cooperativity p (basic β-barrel proteins; basic FhuA proteins, pH 7.4): ~ 27
- Kd (basic β-barrel proteins; physiological pH): ~0.9 mM
- Kd (OmpG): 1.8 ± 0.4 mM
- q (slope factor or transition steepness) (OmpG): 0.064 mM⁻¹
- ΔRh (OmpG): 0.95 ± 0.04 nm
- p (Hill coefficient) (OmpG; [1]): 4.1 ± 1.2
- rmax (OmpG; 200 mM NaCl, 50 mM HEPES): 0.327 ± 0.001
- Rh max (OmpG): 2.6 nm
- rmin (OmpG; 200 mM NaCl, 50 mM HEPES): 0.214 ± 0.005
- Dr fast (OmpG): 3.5 ± 0.2 10^7 s^−1
- Dr slow (OmpG): 0.89 ± 0.02 10^7 s^−1
- ΔG (OmpG): -3.7 ± 0.1 kcal/mol
- q (slope factor or transition steepness) (FhuA ΔC/Δ5L_25N; [2]): 1.30 mM⁻¹
- ΔRh (FhuA ΔC/Δ5L_25N; [3]): 1.5 ± 0.1 nm
- p (Hill coefficient) (FhuA ΔC/Δ5L_25N; [4]): 27 ± 3
- rmax (FhuA ΔC/Δ5L_25N; 200 mM NaCl, 50 mM HEPES): 0.343 ± 0.002
- Rh max (FhuA ΔC/Δ5L_25N; [5]): 3.0 nm
- rmin (FhuA ΔC/Δ5L_25N; 200 mM NaCl, 50 mM HEPES): 0.166 ± 0.003
- Kd (FhuA ΔC/Δ5L_25N; [6]): 0.9 ± 0.1 mM
- Dr fast (FhuA ΔC/Δ5L_25N): 5.6 ± 0.2 10^7 s^−1
- Dr slow (FhuA ΔC/Δ5L_25N): 0.66 ± 0.03 10^7 s^−1
- ΔG (FhuA ΔC/Δ5L_25N; ΔG = RT ln Kd): -4.1 ± 0.1 kcal/mol
- q (slope factor or transition steepness) (FhuA ΔC/Δ5L): 0.072 mM⁻¹
- ΔRh (FhuA ΔC/Δ5L): 1.6 ± 0.1 nm
- p (Hill coefficient) (FhuA ΔC/Δ5L; 200 mM NaCl, 50 mM HEPES): 3.5 ± 0.5
- rmax (FhuA ΔC/Δ5L; [7]): 0.360 ± 0.001
- Rh max (FhuA ΔC/Δ5L; [5]): 3.3 nm
- rmin (FhuA ΔC/Δ5L; [8]): 0.219 ± 0.005
- Kd (FhuA ΔC/Δ5L; 200 mM NaCl, 50 mM HEPES): 1.7 ± 0.1 mM
- Dr fast (FhuA ΔC/Δ5L; [9]): 3.3 ± 0.2 10^7 s^−1
- Dr slow (FhuA ΔC/Δ5L; [10]): 0.44 ± 0.01 10^7 s^−1
- ΔG (FhuA ΔC/Δ5L): -3.8 ± 0.1 kcal/mol
- q (slope factor or transition steepness) (FhuA ΔC/Δ7L_30N; [2]): 1.07 mM⁻¹
- ΔRh (FhuA ΔC/Δ7L_30N; [3]): 1.0 ± 0.1 nm
- p (Hill coefficient) (FhuA ΔC/Δ7L_30N; [4]): 27 ± 6
- rmax (FhuA ΔC/Δ7L_30N; 200 mM NaCl, 50 mM HEPES): 0.312 ± 0.001
- Rh max (FhuA ΔC/Δ7L_30N; [5]): 2.4 nm
- rmin (FhuA ΔC/Δ7L_30N; 200 mM NaCl, 50 mM HEPES): 0.168 ± 0.007
- Kd (FhuA ΔC/Δ7L_30N; [6]): 0.9 ± 0.1 mM
- Dr fast (FhuA ΔC/Δ7L_30N): 1.0 ± 0.1 10^7 s^−1
- Dr slow (FhuA ΔC/Δ7L_30N): 5.5 ± 0.4 10^7 s^−1
- ΔG (FhuA ΔC/Δ7L_30N; ΔG = RT ln Kd): -4.1 ± 0.1 kcal/mol
- Kd (acidic β-barrel proteins): ~1.8 mM

Compound: Cl.N=C(N)N [Gdm-HCl, guanidinium hydrochloride]
- rmax (FhuA ΔC/Δ5L; [11]): ~0.16
- rmin (FhuA ΔC/Δ5L; [11]): ~0.16
- basal (minimum) anisotropy readout, r1 (FhuA ΔC/Δ5L; fully unfolded, most rotationally diffusive protein in 6 M Gdm-HCl): 0.16 and ~ 0.16
- Dr fast (FhuA ΔC/Δ5L; in 6 M Gdm-HCl): ~6.0 10^7 s^−1
- Dr slow (FhuA ΔC/Δ5L; in 6 M Gdm-HCl): ~6.0 10^7 s^−1
- Rh max (FhuA ΔC/Δ5L; in 6 M Gdm-HCl): 1.4 nm

Compound: CCCCCCCCO[C@@H]1O[C@H](CO)[C@@H](O)[C@H](O)[C@H]1O [OG, n-octyl-β-D-glucoside]
- q (slope factor or transition steepness) (OmpG): 0.017 mM⁻¹
- ΔRh (OmpG): 1.0 ± 0.1 nm
- p (Hill coefficient) (OmpG; [1]): 4.9 ± 0.5
- rmax (OmpG; 200 mM NaCl, 50 mM HEPES): 0.306 ± 0.001
- Rh max (OmpG): 2.4 nm
- rmin (OmpG; 200 mM NaCl, 50 mM HEPES): 0.153 ± 0.002
- Kd (OmpG; [6]): 11 ± 1 mM
- Dr fast (OmpG): 6.4 ± 0.1 10^7 s^−1
- Dr slow (OmpG): 1.2 ± 0.1 10^7 s^−1
- ΔG (OmpG): -2.7 ± 0.1 kcal/mol
- rmax (FhuA ΔC/Δ5L_25N; 200 mM NaCl, 50 mM HEPES): ~0.17
- rmin (FhuA ΔC/Δ5L_25N; 200 mM NaCl, 50 mM HEPES): ~0.15
- Dr fast (FhuA ΔC/Δ5L_25N): ~6.6 10^7 s^−1
- Dr slow (FhuA ΔC/Δ5L_25N): ~5.2 10^7 s^−1
- anisotropy signal (FhuA ΔC/Δ5L; acidic FhuA proteins refolded in detergent): ~ 0.3
- q (slope factor or transition steepness) (FhuA ΔC/Δ5L): 0.013 mM⁻¹
- ΔRh (FhuA ΔC/Δ5L): 0.80 ± 0.02 nm
- p (Hill coefficient) (FhuA ΔC/Δ5L; 200 mM NaCl, 50 mM HEPES): 5.3 ± 0.9
- rmax (FhuA ΔC/Δ5L; [7]): 0.291 ± 0.002
- Rh max (FhuA ΔC/Δ5L; [5]): 2.2 nm
- rmin (FhuA ΔC/Δ5L; [8]): 0.162 ± 0.002
- Kd (FhuA ΔC/Δ5L; 200 mM NaCl, 50 mM HEPES): 13 ± 1 mM
- Dr fast (FhuA ΔC/Δ5L; [9]): 5.8 ± 0.1 10^7 s^−1
- Dr slow (FhuA ΔC/Δ5L; [10]): 1.5 ± 0.1 10^7 s^−1
- ΔG (FhuA ΔC/Δ5L): -2.5 ± 0.1 kcal/mol
- rmax (FhuA ΔC/Δ7L_30N; 200 mM NaCl, 50 mM HEPES): ~0.17
- rmin (FhuA ΔC/Δ7L_30N; 200 mM NaCl, 50 mM HEPES): ~0.15
- Dr fast (FhuA ΔC/Δ7L_30N): ~6.6 10^7 s^−1
- Dr slow (FhuA ΔC/Δ7L_30N): ~5.2 10^7 s^−1

Compound: CCCCCCCCCCCCOS(=O)(=O)[O-].[Na+] [SDS]
- minimum anisotropy value, r0 (FhuA ΔC/Δ5L; in 40 mM SDS): ~ 0.16
